Results on three molecules are retold here after ChEMBL document CHEMBL5120843, “Structure and Antimicrobial Activity of Rare Lactone Lipids from the Sooty Mold (Scorias spongiosa)” (J Nat Prod, 2022).

Values after ≈ are worked out from the molar mass of the structure shown.

Experiment [1] deals with Cryptococcus neoformans. Description: Antifungal activity against Cryptococcus neoformans ATCC 90113 incubated for 70 to 74 hrs by CLSI protocol based assay. The experiment is classed as functional, organism-based.
Experiment [2] relates to Cryptococcus neoformans. Description: Antifungal activity against Cryptococcus neoformans ATCC 90113 assessed as minimum inhibitory concentration incubated for 70 to 74 hrs by CLSI protocol based assay. In kind it is functional. The note with it: time 70-74 hrs. In outline:
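Cryptococcus neoformans in Sabouraud dextrose broth at final 1.5 × 10^3, serially diluted samples in duplicate, final concentration 1/100th of stock. Read at 530 nm before and after 35 °C for 70–74 h. MIC is the lowest test concentration with no detectable growth.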

Experiment [3] deals with Nakaseomyces glabratus. In words: Antifungal activity against Candida glabrata ATCC 90030 assessed as minimum fungicidal concentration incubated for 46 to 50 hrs by CLSI protocol based assay. The experiment is classed as functional. The settings on record: time 46-50 hrs. In outline:
(§1)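 After the Candida broth microdilution (RPMI/MOPS pH 6.0, 35 °C, 46–50 h), 5 μL from each clear well moved to fresh medium and incubated again under the same conditions. MFC defined as the lowest test concentration that kills the organism.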

Experiment [4] has as its system Candida albicans. Description: Antifungal activity against Candida albicans ATCC 90028 incubated for 46 to 50 hrs by CLSI protocol based assay. The experiment is classed as functional, organism-based.
Experiment [5] concerns Nakaseomyces glabratus. Description: Antifungal activity against Candida glabrata ATCC 90030 incubated for 46 to 50 hrs by CLSI protocol based assay. The experiment is classed as functional, organism-based.
For experiment [6], the system named is Cryptococcus neoformans. Description: Antifungal activity against Cryptococcus neoformans ATCC 90113 assessed as minimum fungicidal concentration incubated for 70 to 74 hrs by CLSI protocol based assay. The experiment is classed as functional. The settings on record: time 70-74 hrs. In outline: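 From clear wells of the Cryptococcus broth assay (Sabouraud dextrose, 35 °C, 70–74 h), 5 μL transferred to fresh medium and reincubated under the same conditions. MFC is the lowest concentration that kills the organism.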

Experiment [7] has as its system Cryptococcus neoformans. In words: Synergistic antifungal activity against Cryptococcus neoformans H99 assessed as fractional inhibitory concentration incubated for 72 hrs by CLSI protocol based checkerboard assay. The experiment is classed as functional. In outline:
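Checkerboard in RPMI 1640 buffered with MOPS pH 7.0. Final inoculum 1.0 × 10^4 CFU/mL from an overnight H99 culture. […] OD490 read before and after 72 h at 30 °C, normalized to solvent control. FIC ≤0.5 taken as synergy.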

Experiment [8] has as its system Nakaseomyces glabratus. In words: Antifungal activity against Candida glabrata ATCC 90030 assessed as minimum inhibitory concentration incubated for 46 to 50 hrs by CLSI protocol based assay. The experiment is classed as functional. The note with it: time 46-50 hrs. In outline: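 Candida strains in RPMI 1640/0.2% dextrose/0.03% glutamine/MOPS, pH 6.0. Inoculum 1.5 × 10^3, samples serially diluted from DMSO stocks, duplicate wells, final concentration 1/100th of stock. Read at 530 nm before and after 35 °C for 46–50 h. MIC taken as lowest test concentration with no detectable growth.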

In experiment [9] the test system is Pichia kudriavzevii. In words: Antifungal activity against Candida krusei ATCC 6258 incubated for 46 to 50 hrs by CLSI protocol based assay. In kind it is functional, organism-based.
In experiment [10] the test system is Staphylococcus aureus. In words: Antibacterial activity against Staphylococcus aureus ATCC 29213 assessed as minimum bactericidal concentration incubated for 16 to 20 hrs by CLSI protocol based assay. In kind it is functional. The note with it: time 16-20 hrs.
Experiment [11] has as its system Staphylococcus aureus. In words: Antibacterial activity against Staphylococcus aureus ATCC 29213 assessed as minimum inhibitory concentration incubated for 16 to 20 hrs by CLSI protocol based assay. The experiment is classed as functional. The note with it: time 16-20 hrs.
Experiment [12] deals with Cryptococcus neoformans. In words: Synergistic antifungal activity against Cryptococcus neoformans H99 assessed as fold increase in amphotericin fungicidal activity at 2 ug/ml incubated for 48 hrs by CLSI protocol based yeast peptone dextrose agar plate method. In kind it is functional. The note with it: dose 2 µg/ml. In outline: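 Fungicidal read-out from the H99 checkerboard (RPMI/MOPS pH 7.0, 1.0 × 10^4 CFU/mL, 30 °C, 72 h). Plate shaken, then 2 μL from each well spotted on YPD agar and incubated at 30 °C for 48 h.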

Experiment [13] has as its system Staphylococcus aureus. Description: Antibacterial activity against methicillin-resistant Staphylococcus aureus ATCC 33591 assessed as minimum inhibitory concentration incubated for 16 to 20 hrs by CLSI protocol based assay. In kind it is functional. The note with it: time 16-20 hrs.
The test system of experiment [14] is Staphylococcus aureus. In words: Antibacterial activity against methicillin-resistant Staphylococcus aureus ATCC 33591 incubated for 16 to 20 hrs by CLSI protocol based assay. In kind it is functional, organism-based.
Experiment [15] has as its system Staphylococcus aureus. In words: Antibacterial activity against methicillin-resistant Staphylococcus aureus ATCC 33591 assessed as minimum bactericidal concentration incubated for 16 to 20 hrs by CLSI protocol based assay. The note with it: time 16-20 hrs. In kind it is functional.
Experiment [16] deals with Staphylococcus aureus. Description: Antibacterial activity against Staphylococcus aureus ATCC 29213 incubated for 16 to 20 hrs by CLSI protocol based assay. The experiment is classed as functional, organism-based.
Experiment [17] deals with Cryptococcus neoformans. Description: Synergistic antifungal activity against Cryptococcus neoformans H99 assessed as […] at 2 ug/ml incubated for 72 hrs by CLSI protocol based checkerboard assay. The experiment is classed as functional. The note with it: dose 2 µg/ml. In outline:
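Checkerboard per CLSI. Overnight C. neoformans H99 culture diluted in RPMI 1640 with MOPS, pH 7.0, to final 1.0 × 10^4 CFU/mL. […] Single-agent, solvent and media controls included. OD 490 nm read before and after 30 °C for 72 h, normalized to solvent control. FIC ≤ 0.5 scored as synergy.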

The test system of experiment [18] is Pichia kudriavzevii. In words: Antifungal activity against Candida krusei ATCC 6258 assessed as minimum fungicidal concentration incubated for 46 to 50 hrs by CLSI protocol based assay. The note with it: time 46-50 hrs. The experiment is classed as functional. In outline:
as §1

Experiment [19] has as its system Pichia kudriavzevii. Description: Antifungal activity against Candida krusei ATCC 6258 assessed as minimum inhibitory concentration incubated for 46 to 50 hrs by CLSI protocol based assay. The experiment is classed as functional. The note with it: time 46-50 hrs. In outline: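 Inoculum 1.5 × 10^3, samples serially diluted from DMSO stocks, duplicate wells, final concentration 1/100th of stock. Read at 530 nm before and after 35 °C for 46–50 h. MIC taken as lowest test concentration with no detectable growth.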

For orientation: IC50 means the point on the concentration scale where inhibition reaches its midpoint. Lower therefore signals greater potency. Usually MIC stands for the lowest concentration that inhibits growth of the organism. For orientation: MFC means the lowest tested concentration that kills the fungus rather than only halting it. Take `C[C@@H]1[C@H](O)[C@@H](C)/C=C/C=C/C=C/C=C/C=C/C=C/C=C/[C@H](O[C@@H]2O[C@H](C)[C@@H](O)[C@H](N)[C@@H]2O)C[C@@H]2O[C@](O)(C[C@@H](O)C[C@@H](O)[C@H](O)CC[C@@H](O)C[C@@H](O)CC(=O)O[C@H]1C)C[C@H](O)[C@H]2C(=O)O` [AMPHOTERICIN B]: the IC50 in experiment [1] is 0.35 µg/mL (≈ 0.379 µM); in experiment [4] it was 0.14 µg/mL (≈ 0.152 µM); in experiment [5], 0.21 µg/mL (≈ 0.227 µM); in experiment [9] it was 0.74 µg/mL (≈ 0.801 µM). Also, the minimum inhibitory concentration (MIC) in [2] and in [8] was 0.63 µg/mL (≈ 0.682 µM) throughout. Further, the MFC in experiment [3] and in experiment [6] was 0.63 µg/mL (≈ 0.682 µM) in each case. Further, in experiment [7], the FIC is recorded as 0.3.

As a reminder, the MBC is the lowest tested concentration that kills the bacteria rather than only halting them. `CCCCCCCCCCCC[C@]1(C)C=C/C(=C2/C(=O)O[C@@H](CC(=O)OC)C2=O)O1`: the values for the MBC in experiment [10] and in experiment [15] were 10 µg/mL (≈ 23.8 µM) and 5 µg/mL (≈ 11.9 µM), respectively. Also, the minimal inhibitory concentration (MIC) turned out to be 2.5 µg/mL (≈ 5.94 µM) in [11], 1.25 µg/mL (≈ 2.97 µM) in [13] and 1.25 µg/mL (≈ 2.97 µM) in experiment [2]. Also, the IC50 came out at 0.63 µg/mL (≈ 1.5 µM) in experiment [1], 0.71 µg/mL (≈ 1.69 µM) in [14], 1.08 µg/mL (≈ 2.57 µM) in experiment [16] and 20 µg/mL (≈ 47.6 µM) in [9]. Besides, the “fold change (FC)” value worked out at 8 in experiment [12] and 16 in experiment [17]. For the same molecule, the MFC in experiment [6] stood at 1.25 µg/mL (≈ 2.97 µM).

With `CCCCCCCCCCCC[C@]1(C)C=C/C(=C2/C(=O)O[C@@H](CC(=O)O)C2=O)O1`, the values for the minimal bactericidal concentration (MBC) in experiment [10] and in [15] were 20 µg/mL (≈ 49.2 µM) and 10 µg/mL (≈ 24.6 µM), respectively. The MIC in experiment [11] was 1.25 µg/mL (≈ 3.07 µM); in [13], 0.63 µg/mL (≈ 1.55 µM); in experiment [2], 0.63 µg/mL (≈ 1.55 µM); in experiment [19], 10 µg/mL (≈ 24.6 µM); in experiment [8], 10 µg/mL (≈ 24.6 µM). Also, the IC50 in experiment [1] is 0.37 µg/mL (≈ 0.91 µM); in experiment [14], 0.39 µg/mL (≈ 0.959 µM); in experiment [4] it was 15.3 µg/mL (≈ 37.6 µM); in experiment [5], 2.85 µg/mL (≈ 7.01 µM); in experiment [16], 0.44 µg/mL (≈ 1.08 µM); in [9], 6.31 µg/mL (≈ 15.5 µM). In addition, the figures for the minimum fungicidal concentration (MFC) in experiment [3], in experiment [18] and in [6] were 10 µg/mL (≈ 24.6 µM), 10 µg/mL (≈ 24.6 µM) and 0.63 µg/mL (≈ 1.55 µM), respectively.
